Assay [1] relates to Rattus norvegicus. Kind of assay: Antihepatotoxic effect against CCl4-induced liver damage in rat assessed as appearance of sinusoidal dilution in centrizonal area at 10 mg/kg, po by microscopic examination-based histopathological analysis. In kind it is functional, organism-based. The arrangement: dose 10 mg/kg. The procedure, abridged: (§1)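 Livers taken from Wistar rats (n = 5 per group) dosed with CCl4 1.5 ml/kg p.o. plus agents at 10 mg/kg p.o.; silymarin reference and normal controls included. Liver sections examined microscopically and scored descriptively for necrosis, inflammation, sinusoidal dilatation, central vein appearance, cytoplasmic staining, parenchyma and vascular change.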

Assay [2] deals with Rattus norvegicus. Nature of the assay: Antihepatotoxic activity against CCl4-induced liver damage in rat assessed as decrease in serum SGPT level at 10 mg/kg, po by calorimetric assay (reference value: 85.27 +/- 2.05 IU/L). In kind it is functional.
In assay [3] the test system is Rattus norvegicus. Kind of assay: Antihepatotoxic activity against CCl4-induced liver damage in rat assessed as decrease in ALP level at 10 mg/kg, po after 1 hr by photoelectric reading analysis (reference value: 66.157 +/- 2.886 KA). It counts as functional.
In assay [4] the test system is Rattus norvegicus. Nature of the assay: Antihepatotoxic activity against CCl4-induced liver damage in rat assessed as decrease in serum SGOT level at 10 mg/kg, po by calorimetric assay (reference value: 74.52 +/- 0.695 IU/L). It counts as functional.
Assay [5] relates to Rattus norvegicus. Kind of assay: Antihepatotoxic effect against CCl4-induced liver damage in rat assessed as appearance of normal parenchyma at 10 mg/kg, po by microscopic examination-based histopathological analysis. It counts as functional, organism-based. The arrangement: dose 10 mg/kg. The gist of the method:
as §1

The subject of assay [6] is Rattus norvegicus. Nature of the assay: Antihepatotoxic activity against CCl4-induced liver damage in rat assessed as increase in total protein level at 10 mg/kg, po (reference value: 3.54 +/- 0.67 g/dl). It counts as functional.
Assay [7] has as its system Rattus norvegicus. Kind of assay: Antihepatotoxic effect against CCl4-induced liver damage in rat assessed as appearance of moderate sinusoidal dilution around central vein at 10 mg/kg, po by microscopic examination-based histopathological analysis. In kind it is functional, organism-based. The arrangement: dose 10 mg/kg. The gist of the method: as §1
The test system of assay [8] is Rattus norvegicus. Nature of the assay: Antihepatotoxic effect against CCl4-induced liver damage in rat assessed as fine vascular changes in hepatocytes at 10 mg/kg, po by microscopic examination-based histopathological analysis. In kind it is functional, organism-based. Further details: dose 10 mg/kg. The note with it: Hepatocyte. The procedure, abridged: as §1
Assay [9] has as its system Rattus norvegicus. Kind of assay: Antihepatotoxic effect against CCl4-induced liver damage in rat assessed as appearance of little dilution at 10 mg/kg, po by microscopic examination-based histopathological analysis. In kind it is functional, organism-based. Further details: dose 10 mg/kg. The procedure, abridged: as §1
The subject of assay [10] is Rattus norvegicus. Nature of the assay: Antihepatotoxic effect against CCl4-induced liver damage in rat assessed as appearance of clear central vein at 10 mg/kg, po by microscopic examination-based histopathological analysis. The arrangement: dose 10 mg/kg. In kind it is functional, organism-based. The gist of the method:
as §1

For assay [11], the system named is Rattus norvegicus. Nature of the assay: Antihepatotoxic effect against CCl4-induced liver damage in rat assessed as appearance of uniformly stained cytoplasm at 10 mg/kg, po by microscopic examination-based histopathological analysis. In kind it is functional, organism-based. Further details: dose 10 mg/kg. The gist of the method:
as §1

Assay [12] relates to Rattus norvegicus. Kind of assay: Antihepatotoxic effect against CCl4-induced liver damage in rat assessed as appearance of visible central vein at 10 mg/kg, po by microscopic examination-based histopathological analysis. In kind it is functional, organism-based. Further details: dose 10 mg/kg. The procedure, abridged:
as §1

Assay [13] relates to Rattus norvegicus. Kind of assay: Antihepatotoxic effect against CCl4-induced liver damage in rat assessed as appearance of mild dilution of sinusoidal spaces at 10 mg/kg, po by microscopic examination-based histopathological analysis. It counts as functional, organism-based. Further details: dose 10 mg/kg. The note with it: Sinusoidal space. The procedure, abridged:
as §1

Assay [14] concerns Rattus norvegicus. Kind of assay: Antihepatotoxic effect against CCl4-induced liver damage in rat assessed as absence of necrosis at 10 mg/kg, po by microscopic examination-based histopathological analysis. In kind it is functional, organism-based. The arrangement: dose 10 mg/kg. The gist of the method:
as §1

For assay [15], the system named is Rattus norvegicus. Nature of the assay: Antihepatotoxic effect against CCl4-induced liver damage in rat assessed as appearance of moderate sinusoidal dilution at 10 mg/kg, po by microscopic examination-based histopathological analysis. It counts as functional, organism-based. Further details: dose 10 mg/kg. The procedure, abridged: as §1

The source made the active and inactive calls. The calls are words filed in the database; no cut-off is given here.

`COc1ccc(C2=NNC(c3ccc4c(c3)OCCO4)C2)cc1OC` (stereo not drawn): the result in the assay with Rattus norvegicus [1] and with Rattus norvegicus [5] was Active. Also, the Activity with Rattus norvegicus [2] is 64.95 IU/L; with Rattus norvegicus [3], 49.48 KA; in the assay on Rattus norvegicus [4] it was 58.85 IU/L; in the assay on Rattus norvegicus [6] it was 3.82 g/dL.
Consider `c1ccc(C2=NNC(c3ccc4c(c3)OCCO4)C2)cc1` (stereo not drawn), for which the Activity in the assay on Rattus norvegicus [2] was determined as 65 IU/L; with Rattus norvegicus [3], 53.14 KA; in the assay with Rattus norvegicus [4], 62.85 IU/L; in the assay with Rattus norvegicus [6] it was 4.04 g/dL. Further, the result with Rattus norvegicus [7] and in the assay on Rattus norvegicus [8] was Active.
Regarding `Cc1cccc(C2=NNC(c3ccc4c(c3)OCCO4)C2)c1` (stereo not drawn), the result in the assay with Rattus norvegicus [9] and in the assay with Rattus norvegicus [10] was Active. For the same compound, the Activity in the assay with Rattus norvegicus [2] is 64.13 IU/L; with Rattus norvegicus [3] it was 55.74 KA; in the assay with Rattus norvegicus [4], 64.85 IU/L; in the assay with Rattus norvegicus [6] it was 3.98 g/dL.
In the case of SILYMARIN, the outcome with Rattus norvegicus [11], with Rattus norvegicus [12], with Rattus norvegicus [13] and in the assay on Rattus norvegicus [14] was Active. For the same compound, the Activity with Rattus norvegicus [2] amounted to 61.3 IU/L; in the assay with Rattus norvegicus [3], 48.6 KA; in the assay on Rattus norvegicus [4], 56.2 IU/L; in the assay with Rattus norvegicus [6], 4.2 g/dL.
As for `Clc1ccc(C2=NNC(c3ccc4c(c3)OCCO4)C2)cc1` (stereo not drawn), the Activity in the assay with Rattus norvegicus [2] came out at 65.81 IU/L; in the assay with Rattus norvegicus [3], 46.06 KA; in the assay with Rattus norvegicus [4], 63.42 IU/L; in the assay with Rattus norvegicus [6] it was 3.91 g/dL. Moreover, the outcome in the assay on Rattus norvegicus [7] and with Rattus norvegicus [8] was Active.
For `Oc1ccc(C2=NNC(c3ccc4c(c3)OCCO4)C2)c(O)c1` (stereo not drawn), the Activity with Rattus norvegicus [2] amounted to 62.09 IU/L; with Rattus norvegicus [3] it was 58.22 KA; in the assay on Rattus norvegicus [4], 58.57 IU/L; with Rattus norvegicus [6] it was 3.82 g/dL. The outcome in the assay with Rattus norvegicus [15] and with Rattus norvegicus [5] was Active.

For the origin of these results see ChEMBL document CHEMBL1921787, “Synthesis and antihepatotoxic activity of 5-(2,3-dihydro-1,4-benzodioxane-6-yl)-3-substituted-phenyl-4,5-dihydro-1H-pyrazole derivatives” (2011).
